Measurements published in ChEMBL document CHEMBL4007417, “Target Elucidation by Cocrystal Structures of NADH-Ubiquinone Oxidoreductase of Plasmodium falciparum (PfNDH2) with Small Molecule To Eliminate Drug-Resistant Malaria” (J Med Chem, 2017).
The source made the active and inactive calls. No cut-off for these calls is given here.

Key:
Plasmodium yoelii [1] = experiment: Antimalarial activity against Plasmodium yoelii YM infected in BALB/c mouse assessed as mouse survival at 10 mg/kg, sc administered BID for 4 days starting at 96 hrs post infection, 8 hrs apart by Giemsa-staining based microscopic analysis; type: functional
Procedure, shortened: (§1)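 Mice inoculated with 1×106 P. yoelii parasites. Subcutaneous dosing for 4 days starting 96 h post infection, given once daily or twice daily 8 h apart. Parasitemia followed on Giemsa-stained blood smears. Survival recorded at 40 days post infection; groups of n=3. DMSO-only mice served as untreated controls.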

Plasmodium yoelii [2] = experiment: Antimalarial activity against Plasmodium yoelii YM infected in BALB/c mouse assessed as parasite growth inhibition at 5 mg/kg, sc administered QD for 4 days starting at 2 hrs post infection by Giemsa-staining based microscopic analysis; type: functional; conditions: read-out: GI
Procedure, shortened: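 P. yoelii-infected mice, n=3 per group. Subcutaneous injection once daily for 4 days starting at 2 h post infection. Growth inhibition determined at 24 h post treatment by blood-smear microscopy. Cure time taken as the minimum period to cure all mice in the group.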

Plasmodium yoelii [3] = experiment: Antimalarial activity against Plasmodium yoelii YM infected in BALB/c mouse assessed as parasite growth inhibition at 90 mg/kg, sc administered BID for 4 days starting at 96 hrs post infection, 8 hrs apart by Giemsa-staining based microscopic analysis; type: functional; conditions: read-out: GI
Procedure, shortened: (§2)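 P. yoelii-infected mice, n=3 per group. Subcutaneous injection twice daily, 8 h apart, for 4 days starting at 96 h post infection. Growth inhibition read from blood smears at 24 h post treatment. Cure time taken as the minimum period to cure all mice in the group. DMSO controls included.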

Plasmodium falciparum [4] = experiment: Antimalarial activity against quinine-resistant asexual blood stage Plasmodium falciparum C2A after 72 hrs by SYBR green-based fluorometric analysis; type: functional
Procedure, shortened: (§3)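 Mid-ring-stage cultures (~6-10 h post-invasion) at 1% parasitemia and 2% hematocrit, in triplicate. Twofold serial dilutions from a top concentration of 100 nM. Incubated 72 h at 37 °C under 5% CO2/5% O2/90% N2. Lysis buffer containing 5×SYBR Green I added, 20 min in the dark, fluorescence read at ex 485/em 538 nm. EC50 derived.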

Plasmodium falciparum [5] = experiment: Antimalarial activity against […] asexual blood stage Plasmodium falciparum 3D7 after 72 hrs by SYBR green-based fluorometric analysis; type: functional; conditions: 3D7, 72 h; procedure, shortened: as §3
Plasmodium yoelii [6] = experiment: Antimalarial activity against Plasmodium yoelii YM infected in BALB/c mouse assessed as parasite growth inhibition at 30 mg/kg, sc administered BID for 4 days starting at 96 hrs post infection, 8 hrs apart by Giemsa-staining based microscopic analysis; type: functional; conditions: read-out: GI; procedure, shortened: as §2
Plasmodium falciparum [7] = experiment: Antimalarial activity against sulfadoxine-pyrimethamine/mefloquine resistant asexual blood stage Plasmodium falciparum CP286 after 72 hrs by SYBR green-based fluorometric analysis; type: functional; conditions: CP286, 72 h; procedure, shortened: as §3
HeLa = experiment: Cytotoxicity against human HeLa cells assessed as reduction in cell viability up to 2 uM after 48 hrs by MTT assay; type: cell-based
Procedure, shortened: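 HeLa cell viability measured by MTT assay with compound at concentrations up to 2 µM.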

Plasmodium falciparum [8] = experiment: Antimalarial activity against chloroquine/quinine/sulfadoxine-pyrimethamine/amodiaquine-resistant asexual blood stage Plasmodium falciparum Dd2 assessed as reduction in parasite recrudescence at 10 times EC50 for 72 hrs measured after 28 days post invasion by Giemsa staining-based light microscopic analysis; type: functional
Procedure, shortened: (§4)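 Parasite cultures exposed for 72 h to 10× EC50 of inhibitor. Drug then removed and cultures maintained for 28 days post treatment. Recrudescence monitored by microscopy.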

Plasmodium falciparum [9] = experiment: Antimalarial activity against dihydroartemisinin-resistant asexual blood stage Plasmodium falciparum 803 assessed as reduction in parasite recrudescence at 10 times EC50 for 72 hrs measured after 28 days post invasion by Giemsa staining-based light microscopic analysis; type: functional; procedure, shortened: as §4
Plasmodium falciparum [10] = experiment: Antimalarial activity against mid/late trophozoite stage of Plasmodium falciparum 3D7 assessed as reduction in parasitemia at 10 times EC50 administered at synchronized early ring stages and then removed from culture at 2 hrs intervals after 34 hrs paraiste invasion stage and measured till 40 hrs post invasion by SYBR green-based fluorometric analysis; type: functional; set-up: scale not given: the % may be the effect or the level left
Procedure, shortened: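 Synchronized early-ring P. falciparum 3D7 treated with about 10×EC50 compound. Compound removed at 2 h intervals starting at t=34 h (trophozoite), then parasites returned to compound-free medium. Maturation through a single ~48 h asexual cycle followed.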

Plasmodium falciparum [11] = experiment: Antimalarial activity against chloroquine/quinine/sulfadoxine-pyrimethamine/amodiaquine-resistant asexual blood stage Plasmodium falciparum Dd2 after 72 hrs by SYBR green-based fluorometric analysis; type: functional; conditions: Dd2, 72 h; procedure, shortened: as §3
Plasmodium yoelii [12] = experiment: Antimalarial activity against Plasmodium yoelii YM infected in BALB/c mouse assessed as time duration for parasite cure at 30 mg/kg, sc administered BID for 4 days starting at 96 hrs post infection, 8 hrs apart by Giemsa-staining based microscopic analysis; type: functional; procedure, shortened: as §2
Plasmodium falciparum [13] = experiment: Antimalarial activity against chloroquine-resistant asexual blood stage Plasmodium falciparum GB4 after 72 hrs by SYBR green-based fluorometric analysis; type: functional; conditions: GB4, 72 h; procedure, shortened: as §3
Plasmodium falciparum [14] = experiment: Antimalarial activity against […] asexual blood stage Plasmodium falciparum 3D7 assessed as reduction in parasite recrudescence at 10 times EC50 for 72 hrs measured after 28 days post invasion by Giemsa staining-based light microscopic analysis; type: functional; procedure, shortened: as §4
Plasmodium falciparum [15] = experiment: Antimalarial activity against multi drug-resistant asexual blood stage Plasmodium falciparum Fab9 after 72 hrs by SYBR green-based fluorometric analysis; type: functional; conditions: Fab9, 72 h; procedure, shortened: as §3
Plasmodium falciparum [16] = experiment: Antimalarial activity against multi drug-resistant asexual blood stage Plasmodium falciparum D10 after 72 hrs by SYBR green-based fluorometric analysis; type: functional; conditions: D10, 72 h; procedure, shortened: as §3
Plasmodium yoelii [17] = experiment: Antimalarial activity against Plasmodium yoelii YM infected in BALB/c mouse assessed as time duration for parasite cure at 90 mg/kg, sc administered BID for 4 days starting at 96 hrs post infection, 8 hrs apart by Giemsa-staining based microscopic analysis; type: functional; procedure, shortened: as §2
Plasmodium yoelii [18] = experiment: Antimalarial activity against Plasmodium yoelii YM infected in BALB/c mouse assessed as parasite growth inhibition at 10 mg/kg, sc administered BID for 4 days starting at 96 hrs post infection, 8 hrs apart by Giemsa-staining based microscopic analysis; type: functional; conditions: read-out: GI; procedure, shortened: as §2
Plasmodium falciparum [19] = experiment: Antimalarial activity against dihydroartemisinin-resistant asexual blood stage Plasmodium falciparum 803 after 72 hrs by SYBR green-based fluorometric analysis; type: functional; conditions: Plasmodium falciparum, 803, 72 h; procedure, shortened: as §3
Plasmodium yoelii [20] = experiment: Antimalarial activity against Plasmodium yoelii YM infected in BALB/c mouse assessed as mouse survival at 90 mg/kg, sc administered BID for 4 days starting at 96 hrs post infection, 8 hrs apart by Giemsa-staining based microscopic analysis; type: functional; procedure, shortened: as §1
Plasmodium falciparum [21] = experiment: Antimalarial activity against Plasmodium falciparum 3D7 assessed as alteration of parasite morphology at 10 times EC50 dosed at ring stage […] by Giemsa staining-based light microscopic analysis; type: functional, organism-based
Plasmodium falciparum [22] = experiment: Antimalarial activity against chloroquine/quinine-resistant asexual blood stage Plasmodium falciparum S35 after 72 hrs by SYBR green-based fluorometric analysis; type: functional; conditions: S35, 72 h; procedure, shortened: as §3
Plasmodium yoelii [23] = experiment: Antimalarial activity against Plasmodium yoelii YM infected in BALB/c mouse assessed as mouse survival at 5 mg/kg, sc administered QD for 4 days starting at 2 hrs post infection by Giemsa-staining based microscopic analysis; type: functional
Procedure, shortened: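 Mice inoculated with 1×106 P. yoelii parasites, then dosed subcutaneously once daily for 4 days starting 2 h post infection. Parasitemia followed by microscopy of blood smears. Survival scored at 40 days post infection in groups of n=3 mice. DMSO-only controls.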

Plasmodium yoelii [24] = experiment: Antimalarial activity against Plasmodium yoelii YM infected in BALB/c mouse assessed as mouse survival at 30 mg/kg, sc administered BID for 4 days starting at 96 hrs post infection, 8 hrs apart by Giemsa-staining based microscopic analysis; type: functional; procedure, shortened: as §1

Compound | survival at 10 mg/kg (Plasmodium yoelii [1]) [%] | inhibition in vivo at 5 mg/kg (Plasmodium yoelii [2]) [%] | inhibition in vivo at 90 mg/kg (Plasmodium yoelii [3]) [%] | EC50 (Plasmodium falciparum [4]) [nM] | EC50 (Plasmodium falciparum [5]) [nM] | inhibition in vivo at 30 mg/kg (Plasmodium yoelii [6]) [%] | EC50 (Plasmodium falciparum [7]) [nM] | Activity (HeLa) | Activity (Plasmodium falciparum [8]) | Activity (Plasmodium falciparum [9]) | Activity (Plasmodium falciparum [10]) | EC50 (Plasmodium falciparum [11]) [nM] | Time (Plasmodium yoelii [12]) [days] | EC50 (Plasmodium falciparum [13]) [nM] | Activity (Plasmodium falciparum [14]) | EC50 (Plasmodium falciparum [15]) [nM] | EC50 (Plasmodium falciparum [16]) [nM] | Time (Plasmodium yoelii [17]) [days] | inhibition in vivo at 10 mg/kg (Plasmodium yoelii [18]) [%] | EC50 (Plasmodium falciparum [19]) [nM] | further results
Cc1c(-c2ccc(Cc3ccc(SC(F)(F)F)cc3)cc2)[nH]c2cccc(F)c2c1=O | 0 | 0 | 100 | 5.26 | 5.69 | 99.8 | 6.24 | Non-Toxic | Active | Active | >=50% | 2.1 | 15 | 3.17 | Active | 5.46 | 7.7 | 14 | 0 | 4.66 | survival at 90 mg/kg (Plasmodium yoelii [20]): 100%; Activity (Plasmodium falciparum [21]): Active; EC50 (Plasmodium falciparum [22]): 4.82 nM; survival at 5 mg/kg (Plasmodium yoelii [23]): 0%; survival at 30 mg/kg (Plasmodium yoelii [24]): 100%
Cc1c(-c2ccc(Cc3ccc(OC(F)(F)F)cc3)cc2)[nH]c2cccc(F)c2c1=O | 100 | 100 | 100 | 7.18 | 11.3 | 100 | 9.58 | Non-Toxic | Active | Active | >=50% | 3.83 | 4 | 8.16 | Active | 6.25 | 9.18 | 4 | 100 | 5.56 | survival at 90 mg/kg (Plasmodium yoelii [20]): 100%; Activity (Plasmodium falciparum [21]): Active; EC50 (Plasmodium falciparum [22]): 5.48 nM; survival at 5 mg/kg (Plasmodium yoelii [23]): 100%; survival at 30 mg/kg (Plasmodium yoelii [24]): 100%
